Compound activity: PubChem, several laboratories
PfG6PD inh – PfG6PD (Plasmodium falciparum) enzyme inhibition | PfGluPho enzyme, NADPH resazurin-diaphorase fluorescence | inhibition, % at 20 µM | 0.78% of 350,000 active | AID 504690;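 active = inhibition reaching at least a set limit at 20 µM in the primary screen, cut at about 59% in these data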;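 note: 0% = DMSO wells with substrate and 100% = DMSO wells lacking glucose-6-phosphate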
HKDC1 inhibitor – blocks human hexokinase HKDC1 activity | 0.16% of 340,000 active | inhibition, % at 20 µM | recombinant HKDC1, G6PDH/diaphorase resazurin coupled fluorescence | AID 493160;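 active = inhibition above about 35% when tested at 20 µM, limit read from the data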;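 note: plate controls were DMSO wells with enzyme for no effect and DMSO wells lacking enzyme for full effect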
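System: Recombinant HKDC1 hexokinase | Amount: HKDC1 at 5 µg/mL | Reagent: Glucose with 1 mM ATP | Doses: Single 20 µM dose | Incubation: Reaction time 90 min, room temperature, protected from light | Signal: Coupled resazurin fluorescence, excitation 525 nm, emission 613 nm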
aDG glyco act – increases alpha dystroglycan glycosylation. Pro5-aDG cells, alpha-DG glycosylation AlphaScreen (IIH6); 0% Pro5, 100% B10-LARGE cell signal. activation, % at 10 µM. 0.22% of 360,000 active. AID 624168;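 active = activation of at least 8% versus controls, or a plate z-score of at least 8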;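 note: Pro5 are CHO cells carrying HIG-tagged alpha-DG that lacks glycosylation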
Cardio protect – modulators protecting cardiomyocytes from myocardial damage; AID 588492; protection from H2O2 cell death, % at 20 µM; 0.63% of 360,000 active; H9c2 cardiomyocytes, H2O2 injury protection, ATPLite, 2 h;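 active = compounds giving at least 50% protection of heart cells from peroxide-induced death in the single-dose screen, raw or plate-pattern-corrected value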;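 note: 0% = DMSO wells with peroxide and 100% = DMSO wells without peroxide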
Beta2AR agonist – agonists of human beta-2 adrenergic receptor inducing internalization. Am2.2-beta2AR cells, FAP receptor internalization, flow cytometry. 0.43% of 340,000 active. response, % (concentration not given with the values). P07550. AID 504454;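 active = response above a set limit, near 3 SD of response in nonfluorescent compounds, cut at about 42% in these data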
UCH37 DUB inh – human UCH37 deubiquitinating enzyme inhibition | purified proteasome/UCH37, Ub-AMC cleavage fluorescence | inhibition, % (no concentration beside the values) | 0.33% of 330,000 active | AID 588478;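 active = mean inhibition over replicate wells above about 20%, limit read from the data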;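 note: 0% = compound-free wells with enzyme and 100% = wells lacking proteasome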
Target sequence (Q9Y5K5 whole entry, looked up): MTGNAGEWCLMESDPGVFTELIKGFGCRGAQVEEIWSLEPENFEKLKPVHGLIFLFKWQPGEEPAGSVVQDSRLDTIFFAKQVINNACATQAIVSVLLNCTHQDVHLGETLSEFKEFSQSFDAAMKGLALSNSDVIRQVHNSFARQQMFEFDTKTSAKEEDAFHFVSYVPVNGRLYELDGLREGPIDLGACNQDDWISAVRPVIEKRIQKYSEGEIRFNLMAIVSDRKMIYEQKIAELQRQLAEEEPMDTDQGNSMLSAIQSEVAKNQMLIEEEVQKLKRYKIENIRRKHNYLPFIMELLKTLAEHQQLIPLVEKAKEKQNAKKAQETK
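Reagent: Ub-AMC substrate; assay system: Proteasome-associated human UCH37 deubiquitinase; controls: no-proteasome and no-compound wells; read-out: % inhibition of Ub-AMC cleavage fluorescence; timing: 30 min preincubation with enzyme, 25 min cleavage at room temperature; signal: AMC fluorescence from Ub-AMC cleavage, excitation 355 nm, emission 460 nm; buffer or medium: Tris-HCl pH 7.4 plus ovalbumin, ATP-MgCl2, DTT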
UCH37 reconfirm – UCH37 Ub-AMC cleavage inhibition, confirmed | shares compounds with UCH37 DUB inh | Proteasome-bound UCH37, Ub-AMC cleavage fluorescence | inhibition, % at 20 µM | 27% of 480 active;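 active = average inhibition over replicates above about 50%, so the earlier screening hit is confirmed, limit read from the data; inactive = the rest, counted as false positives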;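 note: based on cleavage rate fitted by regression over a 30 min kinetic read; 0% = proteasome plus Ub-AMC and 100% = Ub-AMC without proteasome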
aDG glyco conf – alpha-DG glycosylation activation, confirmation. shares compounds with aDG glyco act. Pro5-aDG cells, IIH6 AlphaLISA; scaled to LARGE-overexpressing B10 cells as 100%. activation, % at 10 µM (by protocol). 17% of 600 active;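 active = activation of at least 7% in one or more replicates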;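 note: cells exposed to compound for two days before detection; 0% = DMSO-treated Pro5 cells and 100% = DMSO-treated B10-LARGE cells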
Starred values were filed as active, the others as inactive; . = no result shown. Hits are enriched below; roughly 2.1% of the tested compounds scored in any of these assays.

SMILES	PfG6PD inh	HKDC1 inhibitor	aDG glyco act	Cardio protect	Beta2AR agonist	UCH37 DUB inh	aDG glyco conf	others
c1ccc2c(c1)-c1cccc3cccc-2c13	30	5	0	-4	1	-88	.
CCCCCCCCCCCCCCCC[n+]1ccccc1	-9	11	1	-41	39	79*	.	UCH37 reconfirm=97*
CCCCCCC[n+]1ccc(-c2cc[n+](CCCCCCC)cc2)cc1	-4	-2	2	-3	-8	7	.
Cc1c(N=Nc2c(O)[nH]c(=S)[nH]c2=O)c(=O)n(-c2ccccc2)n1C	4	15	0	-4	1	30*	.	UCH37 reconfirm=10
O=C1NCN(c2ccccc2)C12CCN(C(c1cc3ccccc3o1)c1nnnn1C1CCCCC1)CC2 (configuration not stated)	.	.	8.4*	-12	.	.	0
CCN1CCN(c2nc([N+](=O)[O-])nn2C)CC1	-14	5	0	-1	3	4	.
CCN(CC)CCNC(=O)c1c(O)c2ccccc2n(Cc2ccccc2)c1=O	9	-4	1	14	-4	0	.
CCC(=NCCc1c[nH]c2ccccc12)c1c(O)n(C)c(=O)n(C)c1=O	15	-6	5.0*	-14	-6	5	0
COC(=O)C1=C(c2ccc(OC(F)(F)F)cc2)C[C@@H]2CC[C@H]1N2C(=O)NCCOc1ccc(OC)cc1	20	1	1	-2	2	49*	.	UCH37 reconfirm=4
COc1ccc(N2C(=O)NC(=O)/C(=C/c3ccc([N+](=O)[O-])s3)C2=O)cc1	56	5	0	0	-28	13	.
O=C1C2CCCN2C(c2ccc(Cl)c(Cl)c2)N1c1ccccn1 (configuration not stated)	-9	-2	7.0*	14	-11	4	0
CN(CN=C(N)N[N+](=O)[O-])S(=O)(=O)c1ccccc1	.	.	.	.	.	3	.
CN1CCN(c2nc([N+](=O)[O-])nn2C)CC1	19	-3	25*	6	5	0	2
CNC(=O)ON=C(N)Cc1csc2ccccc12	.	.	.	.	.	1	.
